From ChEMBL document CHEMBL1157407, “Inhibitors of bacterial multidrug efflux pumps from the resin glycosides of Ipomoea murucoides” (2008)
Values after ≈ are worked out from the molar mass of the structure shown.

Legend:
Assay type in all cases: functional
[1] = test system: Staphylococcus aureus; assay: Antimicrobial activity against methicillin-resistant Staphylococcus aureus XU212
How it was run: (§1)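 Broth microdilution MIC per NCCLS guidelines, at least in duplicate, in cation-adjusted Mueller-Hinton broth (20 mg/L Ca2+, 10 mg/L Mg2+). Strains grown on nutrient agar first. Inoculum 5×10^5 cfu prepared in 0.9% saline against a McFarland standard. Compounds dissolved in DMSO, 2-fold serial dilutions, final 1–512 µg/mL (DMSO ≤3.125% v/v). MIC taken as lowest concentration with no visible growth.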

[2] = test system: Staphylococcus aureus; assay: Antimicrobial activity against Staphylococcus aureus ATCC 25923
How it was run: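 Broth microdilution MIC per NCCLS guidelines, at least in duplicate. Inoculum 5×10^5 cfu prepared in 0.9% saline against a McFarland standard. Cation-adjusted Mueller-Hinton broth with 20 mg/L Ca2+ and 10 mg/L Mg2+. Compounds dissolved in DMSO, then 2-fold serial dilutions, final 1–512 μg/mL; DMSO at most 3.125% v/v. MIC is the lowest concentration giving no visible growth.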

[3] = test system: KB; assay: Cytotoxicity against human KB cells after 72 hrs; conditions: read-out: ED50 (the source's name)
How it was run: (§2)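 Cells grown in RPMI 1640 with 10% fetal bovine serum at 37 °C, 5% CO2, humidified. Log-phase cells treated in triplicate with test samples at 0.16–20 μg/mL for 72 h. Growth read by the NCI sulforhodamine method. ED50 is the dose inhibiting 50% of control growth, estimated from a semilog plot of concentration against percentage of viable cells.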

[4] = test system: HEp-2; assay: Cytotoxicity against human Hep2 cells after 72 hrs; conditions: HEp-2, 72 h, read-out: ED50 (the source's name); how it was run: as §2
[5] = test system: HeLa; assay: Cytotoxicity against human HeLa cells after 72 hrs; conditions: read-out: ED50 (the source's name); how it was run: as §2
[6] = test system: Staphylococcus aureus; assay: Antimicrobial activity against epidemic methicillin-resistant Staphylococcus aureus 15 containing mecA gene; how it was run: as §1
[7] = test system: Staphylococcus aureus; assay: Antimicrobial activity against multidrug-resistant Staphylococcus aureus over expressing NorA MDR efflux pump; how it was run: as §1

SMILES	MIC [1] [µg/mL]	MIC [2] [µg/mL]	EC50 [3] [µg/mL]	EC50 [4] [µg/mL]	EC50 [5] [µg/mL]	MIC [6] [µg/mL]	MIC [7] [µg/mL]
CCCCC[C@H]1CCCCCCCCCC(=O)O[C@H]2[C@@H](O)[C@H](O[C@H]3[C@H](O1)O[C@H](C)[C@H](O)[C@@H]3O)O[C@@H](C)[C@@H]2O[C@@H]1O[C@@H](C)[C@H](O[C@@H]2O[C@@H](C)[C@H](OC(=O)[C@@H](C)CC)[C@@H](O)[C@H]2O)[C@@H](O[C@@H]2O[C@@H](C)[C@H](O)[C@@H](O)[C@H]2O)[C@H]1OC(=O)[C@@H](C)CC [STOLONIFERIN I]	256 (≈ 222 µM)	> 512	> 20	> 20	> 20	512 (≈ 444 µM)	64 (≈ 55.5 µM)
CCCCC[C@H]1CCCCCCCCCC(=O)O[C@H]2[C@H](O)[C@@H](CO)O[C@@H](O[C@H]3[C@H](O1)O[C@H](C)[C@H](O)[C@@H]3O)[C@@H]2O[C@@H]1O[C@@H](C)[C@H](OC(=O)[C@@H](C)CC)[C@@H](O[C@@H]2O[C@@H](C)[C@H](O)[C@@H](O)[C@H]2O)[C@H]1OC(=O)[C@@H](C)CC [TRICOLORIN A]	8 (≈ 7.82 µM)	16 (≈ 15.6 µM)	1 (≈ 0.977 µM)	1.6 (≈ 1.56 µM)	4.7 (≈ 4.59 µM)	4 (≈ 3.91 µM)	8 (≈ 7.82 µM)
CCCCC[C@H]1CCCCCCCCCC(=O)O[C@H]2[C@H](O)[C@@H](CO)O[C@@H](O[C@H]3[C@H](O1)O[C@H](C)[C@@H](O)[C@@H]3O)[C@@H]2O[C@@H]1O[C@@H](C)[C@H](OC(=O)[C@@H](C)CC)[C@@H](O[C@@H]2O[C@@H](C)[C@H](O)[C@@H](O)[C@H]2O)[C@H]1OC(=O)[C@@H](C)CC [TRICOLORIN E]	8 (≈ 7.82 µM)	16 (≈ 15.6 µM)	> 20	> 20	> 20	8 (≈ 7.82 µM)	8 (≈ 7.82 µM)
